This note sets out measurements from ChEMBL document CHEMBL1212846, “Synthesis and in vivo evaluation of [11C]tariquidar, a positron emission tomography radiotracer based on a third-generation P-glycoprotein inhibitor” (Bioorg Med Chem, 2010).

Calls of active or inactive are those of the source. The rule behind the calls is not given here.

For data set [1], the system named is Brain. In words: Drug uptake in rat brain after 25 mins. It is filed as ADME, tissue-based. The settings on record: in vivo. In a few lines:
(§1)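 Naïve rats under isoflurane anaesthesia (1.5–2% maintenance), warmed to about 38 °C, with femoral artery and vein catheters. Baseline dynamic PET, whole-brain TACs expressed as SUV. Arterial blood sampled frequently and gamma-counted.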

Data set [2] relates to Brain. The data set can be described thus: Drug uptake in rat brain at 15 mg/kg, iv after 60 mins post-radiotracer administration. It is filed as ADME, organism-based. Details: dose 15 mg/kg, route intravenous. Conditions: in vivo, 1 h.
Data set [3] relates to Brain. The data set can be described thus: Drug uptake in rat brain at 5 mg/kg, iv after 60 mins post-radiotracer administration. It is filed as ADME, organism-based. Details: dose 5 mg/kg, route intravenous. Conditions: in vivo, 1 h.
The target in data set [4] is T1, Broad substrate specificity ATP-binding cassette transporter ABCG2 (Homo sapiens, UniProt Q9UNQ0).
T1 sequence (Q9UNQ0 whole entry): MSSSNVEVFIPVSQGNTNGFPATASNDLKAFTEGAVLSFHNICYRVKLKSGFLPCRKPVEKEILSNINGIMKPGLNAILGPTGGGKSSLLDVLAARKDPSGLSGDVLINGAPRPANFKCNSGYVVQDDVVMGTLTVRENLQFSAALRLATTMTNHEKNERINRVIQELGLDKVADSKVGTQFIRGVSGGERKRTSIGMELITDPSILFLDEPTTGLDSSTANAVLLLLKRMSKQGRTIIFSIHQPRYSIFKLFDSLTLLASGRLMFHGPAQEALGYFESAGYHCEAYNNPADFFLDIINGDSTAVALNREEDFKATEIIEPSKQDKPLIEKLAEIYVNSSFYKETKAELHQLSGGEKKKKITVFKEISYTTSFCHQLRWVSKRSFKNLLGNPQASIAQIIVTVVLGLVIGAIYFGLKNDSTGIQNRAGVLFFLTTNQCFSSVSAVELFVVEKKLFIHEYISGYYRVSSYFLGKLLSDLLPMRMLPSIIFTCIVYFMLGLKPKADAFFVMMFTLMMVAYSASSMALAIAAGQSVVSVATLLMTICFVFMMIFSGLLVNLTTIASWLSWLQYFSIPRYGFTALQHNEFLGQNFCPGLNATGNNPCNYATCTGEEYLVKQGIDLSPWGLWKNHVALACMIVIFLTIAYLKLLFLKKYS
In words: Inhibition of BCRP.

A short description of data set [5]: Inhibition of MRP.
The test system of data set [6] is Brain. In words: Biodistribution in mouse brain. It is filed as ADME, organism-based. The settings on record: in vivo. In a few lines:
(§2)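 Mice (wild-type, Mdr1a/b(−/−), Bcrp1(−/−), Mdr1a/b(−/−)Bcrp1(−/−); n = 3 per type) under isoflurane anaesthesia, warmed to about 38 °C. Whole-brain SUV taken at 25 min. Brain-to-blood ratio = individual brain SUV ÷ mean whole-blood SUV from separate groups, with blood drawn retro-orbitally at 25 min and gamma-counted.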

In data set [7] the test system is Brain. In words: Drug uptake in rat brain after 0.5 to 1.3 mins. Type of data set: ADME, tissue-based. The settings on record: in vivo. In a few lines: as §1
Data set [8] is described as follows: Ratio of drug level from brain to blood in MDR1a/b deficient FVB mouse. The settings on record: brain and blood. It is filed as ADME, tissue-based. The method in brief: as §2
A short description of data set [9]: Ratio of drug level from brain to blood in BCRP1 deficient FVB mouse. Type of data set: ADME, tissue-based. The settings on record: brain and blood. The method in brief: (§3)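 Single 60-min dynamic PET scan, whole brain outlined, SUV read at 25 min. Venous blood drawn retro-orbitally at 25 min in separate groups, gamma-counted and decay-corrected. Brain SUV of each animal divided by mean blood SUV of that group.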

The nature of data set [10]: Ratio of drug level from brain to blood in MDR1a/b and BCRP1 deficient FVB mouse. It is filed as ADME, tissue-based. The method in brief: as §2
Data set [11] can be described thus: Ratio of drug level from brain to blood in wild type FVB mouse. It is filed as ADME, tissue-based. Conditions: brain and blood. The method in brief: as §3
Data set [12] relates to Brain. In words: Decrease in binding in BCRP1 deficient FVB mouse brain. The settings on record: in vitro.
In data set [13] the test system is Brain. The data set can be described thus: Decrease in binding in MDR1a/b deficient FVB mouse brain. The settings on record: in vitro.
Data set [14] concerns Brain. The data set can be described thus: Decrease in binding in MDR1a/b and BCRP1 deficient FVB mouse brain. Conditions: in vitro.

For `COc1cc2c(cc1OC)CN(CCc1ccc(NC(=O)c3cccc4c(=O)c5cccc(OC)c5[nH]c34)cc1)CC2` [ELACRIDAR], the results for the SUV in data set [1], in data set [2] and in [3] were 0.19, 0.43 and 0.71, respectively.
Turning to `COc1cc2c(cc1OC)CN(CCc1ccc(NC(=O)c3cc(OC)c(OC)cc3NC(=O)c3cnc4ccccc4c3)cc1)CC2` [TARIQUIDAR], the “inhibition (INH)” value in data set [4] is “Active”. Besides, the inhibition entry in data set [5] was “Active”. The Activity in data set [6] was 24%.
What is called Kp is the ratio of the level in a tissue or fluid to that in plasma or blood. In the case of `COc1cc2c(cc1OC)CN(CCc1ccc(NC(=O)c3cc(O[11CH3])c(OC)cc3NC(=O)c3cnc4ccccc4c3)cc1)CC2` [[11C]TARIQUIDAR], the SUV in data set [7] is given as 0.71. For the same compound, the Kp in [8] amounted to 3.4; in data set [9] it was 1.8; in data set [10], 14.5; in [11], 1. For the same compound, the “% decrease in binding” value in data set [12] came to 41%; in data set [13] it was 49%; in [14] it was 46%.
